We go through 5 compounds from ChEMBL document CHEMBL1144256, “Potent Kv1.3 inhibitors from correolide-modification of the C18 position” (Bioorg Med Chem Lett, 2005).

In test [1] the target is T1, Potassium voltage-gated channel subfamily A member 3 (Homo sapiens, UniProt P22001). The test is described as follows: Inhibitory activity against voltage-gated potassium channel subunit Kv1.3. Format: functional.
The target in test [2] is T1, Potassium voltage-gated channel subfamily A member 3. The test is described as follows: Relative T cell IC50 compared to IC50 for correolide assay. Format: functional, cell-based. An outline of the steps: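 Ratio of correolide IC50 to compound IC50 in the anti-CD3-stimulated human peripheral blood T cell proliferation assay; a larger value means greater potency.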

Test [3] has the same target. The test is described as follows: Inhibition of voltage-gated potassium channel subunit Kv1.3 in chinese hamster ovary cells. The class given is functional, cell-based. The essentials:
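Depolarization-induced ⁸⁶Rb⁺ efflux measured in CHO cells stably transfected with human Kv1.3 channel (Rb_Kv functional assay), with short compound incubation; IC50 reported.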

The target is the same in test [4]. In words: Inhibitory activity against voltage-gated potassium channel subunit Kv1.3 of human T cells. The class given is functional, cell-based, T-cell.

T1 sequence (P22001 whole entry): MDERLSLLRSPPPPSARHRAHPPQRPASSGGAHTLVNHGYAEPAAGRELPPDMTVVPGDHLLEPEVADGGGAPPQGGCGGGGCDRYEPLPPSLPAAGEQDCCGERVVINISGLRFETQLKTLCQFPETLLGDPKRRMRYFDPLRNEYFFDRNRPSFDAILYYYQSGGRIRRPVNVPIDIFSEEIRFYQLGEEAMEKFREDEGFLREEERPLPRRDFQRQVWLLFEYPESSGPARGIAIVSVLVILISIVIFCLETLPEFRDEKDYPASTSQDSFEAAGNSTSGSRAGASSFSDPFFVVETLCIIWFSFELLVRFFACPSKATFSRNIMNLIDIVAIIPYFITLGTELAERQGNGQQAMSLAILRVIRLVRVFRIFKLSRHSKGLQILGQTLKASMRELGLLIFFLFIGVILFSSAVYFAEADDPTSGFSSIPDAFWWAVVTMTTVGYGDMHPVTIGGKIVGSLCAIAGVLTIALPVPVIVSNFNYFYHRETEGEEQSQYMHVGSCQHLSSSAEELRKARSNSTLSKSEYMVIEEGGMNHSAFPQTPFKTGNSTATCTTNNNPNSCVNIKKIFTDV

In test [1], `COC(=O)C12O[C@@H]1C(=O)CC1(O)C3CC[C@]4(C)C([C@H](OC(C)=O)[C@H](OC(C)=O)[C@@]5([C@@H](C)OC(C)=O)COCC=CC45)[C@@]3(C)[C@H](OC(C)=O)[C@H](OC(C)=O)[C@]12C` (some centres undefined) gave an IC50 of 35 nM.

As for `C=C1C[C@@]2(O)C3CC[C@]4(C)C([C@H](OC(C)=O)[C@H](OC(C)=O)[C@@]5([C@@H](C)OC(C)=O)COCC=CC45)[C@@]3(C)[C@H](OC(C)=O)[C@H](OC(C)=O)[C@@]2(C)C2(C(=O)OC)O[C@H]12` (some centres undefined), in test [1], the IC50 was found to be 10 nM.

For `CC(=O)O[C@H]1C2[C@@](C)(CCC3C(=O)C(C)=C[C@@H](OC(C)=O)[C@@]32C)C2C=CCOC[C@]2([C@@H](C)OC(C)=O)[C@H]1OC(C)=O` (some centres undefined), the IC50 in test [1] was 5600 nM.

For `COc1ccccc1[C@H](C)C[C@]1(O)C(C)=C[C@@H](OC(C)=O)[C@]2(C)C3[C@H](OC(C)=O)[C@H](OC(C)=O)[C@@]4([C@@H](C)OC(C)=O)COCC=CC4[C@]3(C)CCC21` (some centres undefined), the Ratio in test [2] stood at 7.2. In addition, the results for the 50% inhibitory concentration (IC50) in test [3] and in test [4] were 19 nM and 25.6 nM, respectively.

Regarding `CC(=O)O[C@H]1C2[C@@](C)(CCC3C(O)(C[C@@H](C)c4ccccc4)C(C)=C[C@@H](OC(C)=O)[C@@]32C)C2C=CCOC[C@]2([C@@H](C)OC(C)=O)[C@H]1OC(C)=O` (some centres undefined), the Ratio in test [2] is 1.8. Also, the 50% inhibitory concentration (IC50) is 12 nM in test [3] and 102 nM in test [4].
